Source: ChEMBL document CHEMBL3352534, “A prodrug strategy for the oral delivery of a poorly soluble HCV NS5B thumb pocket 1 polymerase inhibitor using self-emulsifying drug delivery systems (SEDDS)” (Bioorg Med Chem Lett, 2015)

Assays:
Plasma [1] = assay: Prodrug conversion in human plasma assessed as half life
Plasma [2] = assay: Prodrug conversion in rat plasma assessed as half life; format: ADME, cell-free
Summary of the method: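 Rat plasma (from centrifuged whole blood) was incubated with 2 µM compound at 37 °C. Samples were quenched 1:3 with acetonitrile/methanol 1:1, centrifuged and analysed by HPLC-PDA. Half-life was taken as 0.693/first-order rate of loss of the starting compound.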

[3] = Prodrug conversion in simulated gastric fluid assessed as half life; format: ADME; details: simulated gi fluid
Summary of the method: (§1)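 Incubations used 2 µM compound at 37 °C in either SGF (0.2% NaCl/HCl, pH 1.2, pepsin 3.2 mg/mL) or SIF (KH2PO4/NaOH, pH 7.5, pancreatin 10 mg/mL). Samples were quenched 1:2 with acetonitrile/methanol 1:1 and analysed by HPLC. t1/2 = 0.693/first-order disappearance rate.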

Intestine = assay: Prodrug conversion in rat intestinal microsomes assessed as half life
[4] = Prodrug conversion in simulated intestinal fluid assessed as half life; format: ADME; details: simulated gi fluid; summary of the method: as §1
Liver microsome [5] = assay: Prodrug conversion in rat liver microsomes assessed as half life
[6] = Prodrug conversion in human intestinal microsomes assessed as half life
Liver microsome [7] = assay: Prodrug conversion in human liver microsomes assessed as half life
[8] = Cmax in rat plasma at 10 mg/kg, po using 0.5% Methyl cellulose, 0.3% Tween-80, 1% N-methylpyrrolidone in water vehicle; format: ADME, organism-based; design: dose 10 mg/kg, route oral; details: plasma
Summary of the method: (§2)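 Fasted rats were given a single 10 mg/kg oral dose, with n = 3 per dose and route. Plasma was extracted by solid-phase extraction. Analysis used HPLC with diode-array UV (200–400 nm, peak height at best S/N) or LC/MS. Calibration standards were made in blank plasma, with LOQ 7–14 ng/mL. Parameters came from noncompartmental analysis.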

[9] = AUC in rat plasma at 10 mg/kg, po using 0.5% Methyl cellulose, 0.3% Tween-80, 1% N-methylpyrrolidone in water vehicle; format: ADME, organism-based; design: dose 10 mg/kg, route oral; details: plasma; summary of the method: as §2
Rattus norvegicus [10] = assay: Cmax in rat plasma assessed as (E)-3-(4-(1-(2-(5-chloropyrimidin-2-yl)-3-cyclopentyl-1-methyl-1H-indole-6-carboxamido)cyclobutanecarboxamido)-2-ethoxyphenyl)acrylic acid at 10 mg/kg, po using 0.5% Methyl cellulose, 0.3% Tween-80, 1% N-methylpyrrolidone in water vehicle; format: ADME, organism-based; design: dose 10 mg/kg, route oral; details: in vivo; summary of the method: as §2
Rattus norvegicus [11] = assay: AUC in rat plasma assessed as (E)-3-(4-(1-(2-(5-chloropyrimidin-2-yl)-3-cyclopentyl-1-methyl-1H-indole-6-carboxamido)cyclobutanecarboxamido)-2-ethoxyphenyl)acrylic acid at 10 mg/kg, po using 0.5% Methyl cellulose, 0.3% Tween-80, 1% N-methylpyrrolidone in water vehicle; format: ADME, organism-based; design: dose 10 mg/kg, route oral; details: in vivo; summary of the method: as §2
[12] = (§3) Cmax in rat plasma at 10 mg/kg, po using 10.6% PEG400, 5.4% Cremophor EL, 2.6% Labrasol, 1.4% Capmul MCM in water (80%) vehicle; format: ADME, organism-based; design: dose 10 mg/kg, route oral; details: plasma; summary of the method: as §2
[13] = (§4) AUC in rat plasma at 10 mg/kg, po using 10.6% PEG400, 5.4% Cremophor EL, 2.6% Labrasol, 1.4% Capmul MCM in water (80%) vehicle; format: ADME, organism-based; design: dose 10 mg/kg, route oral; details: plasma; summary of the method: as §2
Rattus norvegicus [14] = assay: Cmax in rat plasma assessed as (E)-3-(4-(1-(2-(5-chloropyrimidin-2-yl)-3-cyclopentyl-1-methyl-1H-indole-6-carboxamido)cyclobutanecarboxamido)-2-ethoxyphenyl)acrylic acid at 10 mg/kg, po using 10.6% PEG400, 5.4% Cremophor EL, 2.6% Labrasol, 1.4% Capmul MCM in water (80%) vehicle; format: ADME, organism-based; design: dose 10 mg/kg, route oral; details: in vivo; summary of the method: as §2
Rattus norvegicus [15] = assay: AUC in rat plasma assessed as (E)-3-(4-(1-(2-(5-chloropyrimidin-2-yl)-3-cyclopentyl-1-methyl-1H-indole-6-carboxamido)cyclobutanecarboxamido)-2-ethoxyphenyl)acrylic acid at 10 mg/kg, po using 10.6% PEG400, 5.4% Cremophor EL, 2.6% Labrasol, 1.4% Capmul MCM in water (80%) vehicle; format: ADME, organism-based; design: dose 10 mg/kg, route oral; details: in vivo; summary of the method: as §2
[16] = Prodrug solubility in capmul; format: ADME
[17] = Prodrug solubility in solutol; format: ADME
[18] = Prodrug solubility in Labrasol; format: ADME
[19] = Dissociation constant, pKa of the compound; format: physicochemical
Rattus norvegicus [20] = assay: as §3; format: ADME, organism-based; design: dose 10 mg/kg, route oral; details: in vivo, BLD = below limit of detection; summary of the method: as §2
Rattus norvegicus [21] = assay: as §4; format: ADME, organism-based; design: dose 10 mg/kg, route oral; details: in vivo, BLD = below limit of detection; summary of the method: as §2

t1/2 (Plasma [1]) | t1/2 (Plasma [2]) | t1/2 [3] | t1/2 (Intestine) | t1/2 [4] | t1/2 (Liver microsome [5]) | t1/2 [6] | t1/2 (Liver microsome [7]) | Cmax [12] | AUC [13] | Cmax (Rattus norvegicus [14]) | AUC (Rattus norvegicus [15]) | solubility [16] | solubility [17] | solubility [18] | pKa [19] | Cmax (Rattus norvegicus [20]) | AUC (Rattus norvegicus [21]) | Structure (SMILES) | also measured
> 5 h | 1.6 h | 0.333 h | 3.5 h | 4.28 h | 0.583 h | 15.2 h | 0.917 h | 70 nM | 0.2 µM·h | 7200 nM | 35.2 µM·h | < 30 mg/mL | < 60 mg/mL | < 60 mg/mL | 5.7 | – | – | CCOc1cc(NC(=O)C2(NC(=O)c3ccc4c(C5CCCC5)c(-c5ncc(Cl)cn5)n(C)c4c3)CCC2)ccc1/C=C/C(=O)OCCN1CCOCC1 | –
– | – | – | – | – | – | – | – | – | – | 1100 nM | 6.5 µM·h | < 60 mg/mL | < 100 mg/mL | < 60 mg/mL | 7.7 | BLD | BLD | CCOc1cc(NC(=O)C2(NC(=O)c3ccc4c(C5CCCC5)c(-c5ncc(Cl)cn5)n(C)c4c3)CCC2)ccc1/C=C/C(=O)OCCN1CCCC1 | –

More lines, now with the values behind:

Structure (SMILES) | t1/2 (Plasma [1]) | t1/2 (Plasma [2]) | t1/2 [3] | t1/2 (Intestine) | t1/2 [4] | t1/2 (Liver microsome [5]) | t1/2 [6] | t1/2 (Liver microsome [7]) | Cmax [12] | AUC [13] | Cmax (Rattus norvegicus [14]) | AUC (Rattus norvegicus [15]) | solubility [16] | solubility [17] | solubility [18] | pKa [19] | Cmax (Rattus norvegicus [20]) | AUC (Rattus norvegicus [21]) | also measured
CCOc1cc(NC(=O)C2(NC(=O)c3ccc4c(C5CCCC5)c(-c5ncc(Cl)cn5)n(C)c4c3)CCC2)ccc1/C=C/C(=O)OC | > 5 h | > 5 h | 2.5 h | 1.82 h | 6.87 h | 1.63 h | 9.07 h | 12.7 h | 840 nM | 2.6 µM·h | 5200 nM | 30.7 µM·h | – | – | – | – | – | – | Cmax [8]: 10 nM; AUC [9]: 0.07 µM·h; Cmax (Rattus norvegicus [10]): 510 nM; AUC (Rattus norvegicus [11]): 5.7 µM·h
CCOc1cc(NC(=O)C2(NC(=O)c3ccc4c(C5CCCC5)c(-c5ncc(Cl)cn5)n(C)c4c3)CCC2)ccc1/C=C/C(=O)OCCN(C)C | > 5 h | 1.4 h | 1.82 h | 1.47 h | 6.6 h | 0.317 h | > 5 h | 1.5 h | – | – | 1600 nM | 10.1 µM·h | < 100 mg/mL | < 100 mg/mL | < 100 mg/mL | 7.7 | BLD | BLD | –
CCOc1cc(NC(=O)C2(NC(=O)c3ccc4c(C5CCCC5)c(-c5ncc(Cl)cn5)n(C)c4c3)CCC2)ccc1/C=C/C(=O)OCCN1CCN(C)CC1 | – | – | – | – | – | 0.217 h | – | 1.85 h | – | – | 1200 nM | 7.9 µM·h | – | < 100 mg/mL | < 100 mg/mL | 7.7 | BLD | BLD | –
